Assay results as given in ChEMBL document CHEMBL1165950, “Design and synthesis of new potent anticancer pyrazoles with high FLT3 kinase inhibitory selectivity” (Bioorg Med Chem, 2010).

Columns and labels:
Format in all cases: functional
OVCAR-4 = experiment: Cytotoxicity against human OVCAR4 cells assessed as cell growth at 100 nM after 48 hrs by sulforhodamine B assay; settings: OVCAR-4, 48 h, read-out: Activity
SK-OV-3 = experiment: Cytotoxicity against human SKOV3 cells assessed as cell growth at 100 nM after 48 hrs by sulforhodamine B assay; settings: SK-OV-3, 48 h, read-out: Activity
[1] = Cytotoxicity against human Hs 578T cells assessed as cell growth at 0.001 uM after 48 hrs by sulforhodamine B assay; settings: read-out: Activity
A549 [2] = experiment: Cytotoxicity against human A549 cells assessed as cell growth at 1 uM after 48 hrs by sulforhodamine B assay; settings: A549, 48 h, read-out: Activity
How it was run: (§1)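 NCI-60 five-dose screen. Cells were grown in RPMI 1640 with 5% FBS and 2 mM L-glutamine, plated at 5000–40,000 cells/well and preincubated for 24 h. Time-zero plates were TCA-fixed. DMSO-solubilized drug was added at five concentrations (10-fold or ½-log serial dilutions) for 48 h at 37 °C, 5% CO2. Cells were TCA-fixed, stained with 0.4% SRB and read at 515 nm. Percent growth used time-zero, control and test absorbances.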

LOX IMVI = experiment: Cytotoxicity against human LOXIMVI cells assessed as cell growth at 10 uM; settings: read-out: Activity
How it was run: (§2)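 NCI-60 screen: cells grown in RPMI 1640 with 5% FBS and 2 mM L-glutamine, plated at 5000–40,000 cells/well according to doubling time, and preincubated 24 h at 37 °C, 5% CO2. The single 10 µM dose (DMSO stock) was added, then incubated 48 h. Cells were TCA-fixed and stained with 0.4% SRB, read at 515 nm, and growth % calculated against time-zero and control plates.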

IGROV-1 = experiment: Cytotoxicity against human IGROV1 cells assessed as cell growth at 10 uM; settings: read-out: Activity
How it was run: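 Single-dose NCI-60 screen at 10 µM. Cells were grown in RPMI 1640 with 5% FBS and 2 mM L-glutamine, then treated for 48 h at 37 °C. Protein was measured by SRB staining with absorbance at 515 nm. Percentage growth was recorded, and inhibition percentage was calculated as 100 minus growth percentage.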

MCF7 = experiment: Cytotoxicity against human MCF7 cells assessed as cell growth at 10 uM; settings: read-out: Activity; how it was run: as §2
EKVX = experiment: Cytotoxicity against human EKVX cells assessed as cell growth at 0.001 uM after 48 hrs by sulforhodamine B assay; settings: read-out: Activity
SF-539 = experiment: Cytotoxicity against human SF539 cells assessed as cell growth at 1 uM after 48 hrs by sulforhodamine B assay; settings: SF-539, 48 h, read-out: Activity
U-251 = experiment: Cytotoxicity against human U251 cells assessed as cell growth at 1 uM after 48 hrs by sulforhodamine B assay; settings: U-251, 48 h, read-out: Activity
MDA-MB-435 = experiment: Cytotoxicity against human MDA-MB-435 cells assessed as cell growth at 1 uM after 48 hrs by sulforhodamine B assay; settings: MDA-MB-435, 48 h, read-out: Activity
[3] = Cytotoxicity against human RPMI8266 cells assessed as cell growth at 0.01 uM after 48 hrs by sulforhodamine B assay; settings: read-out: Activity
NCI-H522 = experiment: Cytotoxicity against human NCI-H522 cells assessed as cell growth at 0.01 uM after 48 hrs by sulforhodamine B assay; settings: NCI-H522, 48 h, read-out: Activity
SF-295 = experiment: Cytotoxicity against human SF295 cells assessed as cell growth at 0.01 uM after 48 hrs by sulforhodamine B assay; settings: SF-295, 48 h, read-out: Activity
[4] = Growth inhibition of human NCI60 cells at 10 uM after 48 hrs by sulforhodamine B assay relative to control; settings: NCI60, 48 h, read-out: GI
How it was run: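 Single-dose NCI screen at 10 µM across the 60-line panel, 48 h exposure at 37 °C after a 24 h preincubation. Adherent cells were fixed with cold TCA and stained with 0.4% SRB, and absorbance was read at 515 nm. Inhibition % was taken as 100 minus growth %, and the mean across all lines was reported.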

OVCAR-8 = experiment: Cytotoxicity against human OVCAR8 cells assessed as cell growth at 0.01 uM after 48 hrs by sulforhodamine B assay; settings: OVCAR-8, 48 h, read-out: Activity
SF-268 = experiment: Cytotoxicity against human SF268 cells assessed as cell growth at 0.001 uM after 48 hrs by sulforhodamine B assay; settings: SF-268, 48 h, read-out: Activity
M14 = experiment: Cytotoxicity against human M14 cells assessed as cell growth at 0.001 uM after 48 hrs by sulforhodamine B assay; settings: M14, 48 h, read-out: Activity
OVCAR-5 [5] = experiment: Cytotoxicity against human OVCAR5 cells assessed as cell growth at 0.001 uM after 48 hrs by sulforhodamine B assay; settings: OVCAR-5, 48 h, read-out: Activity
NCI-H23 = experiment: Growth inhibition of human NCI-H23 cells after 48 hrs by sulforhodamine B assay; settings: NCI-H23, 48 h; for CC50: read-out: LC50 (the source's name)
How it was run: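 NCI 60-cell screen, five-dose mode. Cells grown in RPMI 1640 with 5% FBS and 2 mM L-glutamine and plated at 5000-40,000 cells/well according to doubling time. After 24 h preincubation, a Tz plate was TCA-fixed. Five concentrations (10-fold or 1/2 log dilutions) were applied for 48 h at 37 °C. SRB staining read at 515 nm. IC50 taken from [(Ti-Tz)/(C-Tz)]×100 = 50.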

OVCAR-3 = experiment: Cytotoxicity against human OVCAR-3 cells assessed as cell growth at 1 uM after 48 hrs by sulforhodamine B assay; settings: OVCAR-3, 48 h, read-out: Activity
MDA-MB-468 = experiment: Cytotoxicity against human MDA-MB-468 cells assessed as cell growth at 1 uM after 48 hrs by sulforhodamine B assay; settings: MDA-MB-468, 48 h, read-out: Activity
K562 = experiment: Cytotoxicity against human K562 cells assessed as cell growth at 10 uM after 48 hrs by sulforhodamine B assay; settings: K562, 48 h, read-out: Activity
A549 [6] = experiment: Cytotoxicity against human A549 cells assessed as cell growth at 10 uM after 48 hrs by sulforhodamine B assay; settings: A549, 48 h, read-out: Activity; how it was run: as §1
HOP-62 = experiment: Cytotoxicity against human HOP62 cells assessed as cell growth at 10 uM after 48 hrs by sulforhodamine B assay; settings: HOP-62, 48 h, read-out: Activity
SK-MEL-2 = experiment: Cytotoxicity against human SK-MEL-2 cells assessed as cell growth at 10 uM after 48 hrs by sulforhodamine B assay; settings: SK-MEL-2, 48 h, read-out: Activity
OVCAR-5 [7] = experiment: Cytotoxicity against human OVCAR5 cells assessed as cell growth at 10 uM after 48 hrs by sulforhodamine B assay; settings: OVCAR-5, 48 h, read-out: Activity
A498 = experiment: Cytotoxicity against human A498 cells assessed as cell growth at 10 uM after 48 hrs by sulforhodamine B assay; settings: A498, 48 h, read-out: Activity; how it was run: as §1
MDA-MB-231 = experiment: Cytotoxicity against human MDA-MB-231 cells assessed as cell growth at 10 uM after 48 hrs by sulforhodamine B assay; settings: MDA-MB-231, 48 h, read-out: Activity

| SMILES | growth at 0.1 µM (OVCAR-4) | growth at 0.1 µM (SK-OV-3) | growth at 0.001 µM [1] | growth at 1 µM (A549 [2]) | growth at 10 µM (LOX IMVI) | growth at 10 µM (IGROV-1) | growth at 10 µM (MCF7) | growth at 0.001 µM (EKVX) | growth at 1 µM (SF-539) | growth at 1 µM (U-251) | growth at 1 µM (MDA-MB-435) | growth at 0.01 µM [3] | growth at 0.01 µM (NCI-H522) | growth at 0.01 µM (SF-295) | inhibition of growth at 10 µM [4] | growth at 0.01 µM (OVCAR-8) | growth at 0.001 µM (SF-268) | growth at 0.001 µM (M14) | growth at 0.001 µM (OVCAR-5 [5]) | GI50 (NCI-H23) | other results |
| --- | --- | --- | --- | --- | --- | --- | --- | --- | --- | --- | --- | --- | --- | --- | --- | --- | --- | --- | --- | --- | --- |
| COc1cc(C)cc(-c2nn(CC#N)cc2-c2ccc(-c3cccc(C(C)=O)c3)nc2)c1 | 92% | 104% | 84% | 21% | 25.4% | 34.6% | 8.74% | 99% | -39% | 6% | -44% | 93% | 82% | 98% | 78.7% | 88% | 99% | 94% | 74% | 3.45 µM | TGI (NCI-H23): 84 µM; CC50 (NCI-H23): > 100 µM; growth at 1 µM (OVCAR-3): -61%; growth at 1 µM (MDA-MB-468): -42%; growth at 10 µM (K562): 9%; growth at 10 µM (A549 [6]): -22%; growth at 10 µM (HOP-62): -12%; growth at 10 µM (SK-MEL-2): -14%; growth at 10 µM (OVCAR-5 [7]): -18%; growth at 10 µM (A498): -55%; growth at 10 µM (MDA-MB-231): 1% |
| COc1cc(C)cc(-c2nn(CC#N)cc2-c2ccnc(-c3ccc(N(C)C)cc3)c2)c1 | 33% | -6% | 103% | 14% | 5.2% | 13.1% | 10.1% | 91% | -35% | -5% | -7% | 110% | 87% | 94% | 92.3% | 97% | 103% | 96% | 98% | 0.514 µM | TGI (NCI-H23): > 100 µM; CC50 (NCI-H23): > 100 µM; growth at 1 µM (OVCAR-3): -41%; growth at 1 µM (MDA-MB-468): -55%; growth at 10 µM (K562): 3%; growth at 10 µM (A549 [6]): -6%; growth at 10 µM (HOP-62): -13%; growth at 10 µM (SK-MEL-2): -12%; growth at 10 µM (OVCAR-5 [7]): 15%; growth at 10 µM (A498): -33%; growth at 10 µM (MDA-MB-231): 4% |
| COc1cc(C)cc(-c2c(-c3ccnc(-c4ccc(C(C)=O)cc4)c3)cnn2CC#N)c1 | 105% | 102% | 95% | 25% | 58.8% | 98.5% | 21.9% | 95% | -45% | 4% | 17% | 94% | 81% | 98% | 33.4% | 83% | 97% | 95% | 85% | 3.9 µM | TGI (NCI-H23): > 100 µM; CC50 (NCI-H23): > 100 µM; growth at 1 µM (OVCAR-3): -10%; growth at 1 µM (MDA-MB-468): -48%; growth at 10 µM (K562): 15%; growth at 10 µM (A549 [6]): 30%; growth at 10 µM (HOP-62): 11%; growth at 10 µM (SK-MEL-2): 20%; growth at 10 µM (OVCAR-5 [7]): 72%; growth at 10 µM (A498): 27%; growth at 10 µM (MDA-MB-231): 26% |
| COc1cc(C)cc(-c2c(-c3ccnc(-c4ccc(N(C)C)cc4)c3)cnn2CC#N)c1 | 33% | 37% | 88% | 5% | 4.55% | 20.1% | 2.45% | 97% | 1% | 6% | -29% | 78% | -7% | 56% | 88.4% | 28% | 98% | 95% | 90% | 0.276 µM | TGI (NCI-H23): > 100 µM; CC50 (NCI-H23): > 100 µM; growth at 1 µM (OVCAR-3): 3%; growth at 1 µM (MDA-MB-468): -57%; growth at 10 µM (K562): -5%; growth at 10 µM (A549 [6]): 4%; growth at 10 µM (HOP-62): 32%; growth at 10 µM (SK-MEL-2): 10%; growth at 10 µM (OVCAR-5 [7]): 97%; growth at 10 µM (A498): 7%; growth at 10 µM (MDA-MB-231): 25% |
| Cc1cc(O)cc(-c2nn(CC#N)cc2-c2ccnc(-c3ccc(N(C)C)cc3)c2)c1 | 101% | 101% | 98% | 23% | 33.7% | 44% | 14.9% | 96% | -34% | 8% | -49% | 99% | 84% | 89% | 65.3% | 97% | 97% | 96% | 96% | 4.48 µM | TGI (NCI-H23): 24.8 µM; CC50 (NCI-H23): > 100 µM; growth at 1 µM (OVCAR-3): -40%; growth at 1 µM (MDA-MB-468): -50%; growth at 10 µM (K562): -6%; growth at 10 µM (A549 [6]): -8%; growth at 10 µM (HOP-62): -22%; growth at 10 µM (SK-MEL-2): -46%; growth at 10 µM (OVCAR-5 [7]): -18%; growth at 10 µM (A498): -33%; growth at 10 µM (MDA-MB-231): -21% |
| Cc1cc(O)cc(-c2nn(CC#N)cc2-c2ccnc(-c3ccc(Oc4ccccc4)cc3)c2)c1 | 106% | 101% | 103% | -37% | 16.6% | 72.2% | 18.4% | 103% | 13% | -97% | -18% | 100% | 72% | 94% | 46.6% | 91% | 88% | 95% | 72% | 1.94 µM | TGI (NCI-H23): 3.97 µM; CC50 (NCI-H23): 8.13 µM; growth at 1 µM (OVCAR-3): -63%; growth at 1 µM (MDA-MB-468): -62%; growth at 10 µM (K562): -2%; growth at 10 µM (A549 [6]): -71%; growth at 10 µM (HOP-62): -93%; growth at 10 µM (SK-MEL-2): -81%; growth at 10 µM (OVCAR-5 [7]): -89%; growth at 10 µM (A498): -92%; growth at 10 µM (MDA-MB-231): -62% |
